Measurements taken from ChEMBL document CHEMBL3098117, “Identification and optimization of an aminoalcohol-carbazole series with antimalarial properties” (ACS Med Chem Lett, 2013).
Active and inactive are the calls of the source. The rule behind the calls is not given here.

Experiments:
[1] = tested on: Plasmodium falciparum; assay: Antimalarial activity against chloroquine, pyrimethamine, sulfadoxine, quinine and mefloquine-sensitive Plasmodium falciparum D6; assay type: functional, organism-based
[2] = tested on: Plasmodium berghei; assay: Antimalarial activity against Plasmodium berghei ANKA expressing GFP infected in NMRI mouse assessed as mean survival days at 100 mg/kg/day, po qd for 4 days measured at 24 hrs after last dose; assay type: functional
In short: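 P. berghei-infected mice dosed orally once daily on days 0–3, starting 4 h postinfection, in groups of 3, 10, 30 and 100 mg/kg/day. Red blood cell parasitemia and plasma exposure measured on day 4, 24 h after the last dose. Mean survival days then monitored over 26 further days.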

[3] = tested on: Plasmodium berghei; assay: Antimalarial activity against Plasmodium berghei ANKA expressing GFP infected in NMRI mouse assessed as reduction in parasitemia at 100 mg/kg/day, po qd for 4 days measured at 24 hrs after last dose relative to control; assay type: functional; parameters: scale not given: the % may be the effect or the level left
In short: (§1)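 P. berghei-infected mice dosed orally once daily on days 0–3, first dose 4 h postinfection, at 3, 10, 30 and 100 mg/kg/day. Red blood cell parasitemia and plasma exposure measured on day 4, 24 h after last dose; ED50 derived from dose-response; survival then monitored for 26 further days as mean survival days.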

[4] = tested on: Plasmodium berghei; assay: Antimalarial activity against Plasmodium berghei ANKA expressing GFP infected in NMRI mouse assessed as reduction in parasitemia at 10 mg/kg/day, po qd for 4 days measured at 24 hrs after last dose relative to control; assay type: functional; parameters: scale not given: the % may be the effect or the level left; in short: as §1
[5] = tested on: Plasmodium falciparum; assay: Antimalarial activity against mefloquine-resistant Plasmodium falciparum TM91C235; assay type: functional, organism-based
[6] = tested on: Salmonella typhimurium; assay: Mutagenic activity in Salmonella typhimurium by Ames test under metabolic conditions; assay type: toxicity, organism-based; details: salmonella enterica subsp. enterica serovar typhimurium
[7] = molecular target: Cytochrome P450 2D6 (Homo sapiens, UniProt P10635); assay: Inhibition of human recombinant CYP2D6 expressed in baculovirus-infected insect cells preincubated for 15 mins followed by substrate addition measured after 30 mins by luminescence assay; assay type: ADME; details: recombinant enzyme, 0.5 h
Cytochrome P450 2D6, sequence (P10635 whole entry): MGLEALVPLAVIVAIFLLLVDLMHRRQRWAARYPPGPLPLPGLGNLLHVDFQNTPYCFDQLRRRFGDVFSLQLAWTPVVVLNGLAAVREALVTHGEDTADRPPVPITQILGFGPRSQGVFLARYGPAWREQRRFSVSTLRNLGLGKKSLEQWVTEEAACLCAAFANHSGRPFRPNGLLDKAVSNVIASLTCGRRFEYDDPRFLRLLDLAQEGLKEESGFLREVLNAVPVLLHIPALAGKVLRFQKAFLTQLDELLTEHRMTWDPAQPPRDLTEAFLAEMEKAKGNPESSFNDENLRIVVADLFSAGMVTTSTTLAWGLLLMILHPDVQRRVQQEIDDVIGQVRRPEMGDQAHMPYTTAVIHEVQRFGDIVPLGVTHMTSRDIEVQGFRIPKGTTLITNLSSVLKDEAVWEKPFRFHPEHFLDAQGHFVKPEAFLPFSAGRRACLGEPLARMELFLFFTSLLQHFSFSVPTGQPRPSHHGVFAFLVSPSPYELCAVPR

[8] = Genotoxicity in micronucleus (unknown origin)
[9] = tested on: Salmonella typhimurium; assay: Mutagenic activity in Salmonella typhimurium by Ames test; assay type: toxicity, organism-based; details: salmonella enterica subsp. enterica serovar typhimurium
[10] = molecular target: T1, A-type voltage-gated potassium channel KCND3 (Homo sapiens, UniProt Q9UK17); assay: Inhibition of Kv4.3 channel (unknown origin)
T1 sequence (Q9UK17 whole entry): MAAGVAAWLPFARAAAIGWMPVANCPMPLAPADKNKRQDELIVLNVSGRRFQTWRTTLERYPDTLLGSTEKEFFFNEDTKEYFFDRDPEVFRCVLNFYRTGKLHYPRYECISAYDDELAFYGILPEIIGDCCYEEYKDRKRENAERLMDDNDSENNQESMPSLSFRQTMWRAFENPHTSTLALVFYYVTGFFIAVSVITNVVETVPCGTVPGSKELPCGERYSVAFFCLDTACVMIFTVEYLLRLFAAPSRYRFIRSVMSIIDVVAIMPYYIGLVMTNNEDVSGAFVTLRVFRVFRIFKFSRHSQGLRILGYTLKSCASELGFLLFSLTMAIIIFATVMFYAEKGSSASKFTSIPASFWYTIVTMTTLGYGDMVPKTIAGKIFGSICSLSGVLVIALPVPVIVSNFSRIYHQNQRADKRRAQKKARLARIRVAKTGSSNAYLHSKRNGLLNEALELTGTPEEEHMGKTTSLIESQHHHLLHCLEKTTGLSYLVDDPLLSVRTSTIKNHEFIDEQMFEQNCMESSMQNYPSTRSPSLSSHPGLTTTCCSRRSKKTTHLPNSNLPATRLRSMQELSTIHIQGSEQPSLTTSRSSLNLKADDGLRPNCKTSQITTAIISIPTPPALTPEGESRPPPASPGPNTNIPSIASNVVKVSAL

[11] = tested on: Plasmodium falciparum; assay: Antimalarial activity against Plasmodium falciparum K1 infected in human RBC after 72 hrs by hypoxanthine incorporation assay in presence of serum albumin; assay type: functional, organism-based; details: K1, 72 h
In short: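 Mixture of drug, human red blood cells and P. falciparum incubated 3 days (72 h) with serum albumin present; growth read as hypoxanthine incorporation.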

[12] = Volume of distribution at steady state in NMRI mouse at 1 mg/kg, iv by LC-MS/MS analysis; assay type: ADME, organism-based; parameters: dose 1 mg/kg, route intravenous; details: in vivo, read-out: Vdss
[13] = molecular target: Potassium voltage-gated channel subfamily A member 5 (Homo sapiens) (UniProt P22460); assay: Inhibition of human Kv1.5 channel
Potassium voltage-gated channel subfamily A member 5 (Homo sapiens), sequence (P22460 whole entry): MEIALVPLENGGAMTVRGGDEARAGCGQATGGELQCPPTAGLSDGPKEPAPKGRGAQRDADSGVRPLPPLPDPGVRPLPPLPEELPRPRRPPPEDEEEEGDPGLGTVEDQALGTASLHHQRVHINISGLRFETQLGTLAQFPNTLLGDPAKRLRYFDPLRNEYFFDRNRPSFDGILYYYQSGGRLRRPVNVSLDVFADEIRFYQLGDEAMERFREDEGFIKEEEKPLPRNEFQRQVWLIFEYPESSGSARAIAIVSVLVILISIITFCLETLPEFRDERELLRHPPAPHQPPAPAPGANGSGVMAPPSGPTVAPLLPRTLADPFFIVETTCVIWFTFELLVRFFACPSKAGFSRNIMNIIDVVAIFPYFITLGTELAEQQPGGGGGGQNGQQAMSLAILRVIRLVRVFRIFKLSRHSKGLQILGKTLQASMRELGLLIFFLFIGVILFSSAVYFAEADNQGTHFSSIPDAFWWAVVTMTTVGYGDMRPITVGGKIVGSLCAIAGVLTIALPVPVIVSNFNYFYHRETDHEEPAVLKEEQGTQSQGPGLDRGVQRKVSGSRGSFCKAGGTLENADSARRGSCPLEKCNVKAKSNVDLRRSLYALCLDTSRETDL

[14] = molecular target: T2, Inward rectifier potassium channel 2 (Homo sapiens, UniProt P63252); assay: Inhibition of human Kir2.1 channel
T2 sequence (P63252 whole entry): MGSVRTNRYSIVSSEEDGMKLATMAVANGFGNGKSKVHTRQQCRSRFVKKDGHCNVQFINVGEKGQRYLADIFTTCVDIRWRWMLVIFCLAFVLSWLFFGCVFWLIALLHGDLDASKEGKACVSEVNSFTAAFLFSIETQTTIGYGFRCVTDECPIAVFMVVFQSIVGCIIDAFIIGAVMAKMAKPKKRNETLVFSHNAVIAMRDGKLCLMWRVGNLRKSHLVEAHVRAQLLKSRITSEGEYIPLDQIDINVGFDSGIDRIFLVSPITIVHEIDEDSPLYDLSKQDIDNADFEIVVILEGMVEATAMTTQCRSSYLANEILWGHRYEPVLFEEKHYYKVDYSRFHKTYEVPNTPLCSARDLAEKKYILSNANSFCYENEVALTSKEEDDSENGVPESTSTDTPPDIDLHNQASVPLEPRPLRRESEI

[15] = tested on: Plasmodium falciparum; assay: Antimalarial activity against chloroquine, pyrimethamine, cycloguanil-resistant Plasmodium falciparum 7G8; assay type: functional, organism-based
[16] = molecular target: Cytochrome P450 2C19 (Homo sapiens, UniProt P33261); assay: Inhibition of human recombinant CYP2C19 expressed in baculovirus-infected insect cells preincubated for 15 mins followed by substrate addition measured after 30 mins by luminescence assay; assay type: ADME; details: recombinant enzyme, 0.5 h
Cytochrome P450 2C19, sequence (P33261 whole entry): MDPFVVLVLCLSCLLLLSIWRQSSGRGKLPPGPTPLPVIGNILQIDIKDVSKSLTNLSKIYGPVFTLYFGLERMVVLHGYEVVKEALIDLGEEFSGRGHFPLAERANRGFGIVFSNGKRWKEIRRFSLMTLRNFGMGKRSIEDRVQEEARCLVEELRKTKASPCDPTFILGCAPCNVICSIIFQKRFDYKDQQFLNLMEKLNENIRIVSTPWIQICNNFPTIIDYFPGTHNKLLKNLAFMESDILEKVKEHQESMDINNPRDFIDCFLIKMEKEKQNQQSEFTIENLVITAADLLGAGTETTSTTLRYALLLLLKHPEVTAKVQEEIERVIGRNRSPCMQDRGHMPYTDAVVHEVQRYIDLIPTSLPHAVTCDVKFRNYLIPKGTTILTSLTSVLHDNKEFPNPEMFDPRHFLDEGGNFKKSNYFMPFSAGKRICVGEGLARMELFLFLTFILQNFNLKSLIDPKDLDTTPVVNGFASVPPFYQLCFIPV

[17] = molecular target: hERG (KCNH2) (Homo sapiens, UniProt Q12809); assay: Inhibition of human ERG expressed in CHO cells at 10 uM relative to control; assay type: cell-based; details: CHO cells expressing human ERG
[18] = Terminal half life in NMRI mouse at 5 mg/kg, po by LC-MS/MS analysis; assay type: ADME, organism-based; parameters: dose 5 mg/kg, route oral; details: in vivo, read-out: beta t1/2 (converted)
[19] = molecular target: Cytochrome P450 3A4 (Homo sapiens, UniProt P08684); assay: Inhibition of human recombinant CYP3A4 expressed in baculovirus-infected insect cells preincubated for 15 mins followed by substrate addition measured after 30 mins by luminescence assay; assay type: ADME; details: recombinant enzyme, 0.5 h
Cytochrome P450 3A4, sequence (P08684 whole entry): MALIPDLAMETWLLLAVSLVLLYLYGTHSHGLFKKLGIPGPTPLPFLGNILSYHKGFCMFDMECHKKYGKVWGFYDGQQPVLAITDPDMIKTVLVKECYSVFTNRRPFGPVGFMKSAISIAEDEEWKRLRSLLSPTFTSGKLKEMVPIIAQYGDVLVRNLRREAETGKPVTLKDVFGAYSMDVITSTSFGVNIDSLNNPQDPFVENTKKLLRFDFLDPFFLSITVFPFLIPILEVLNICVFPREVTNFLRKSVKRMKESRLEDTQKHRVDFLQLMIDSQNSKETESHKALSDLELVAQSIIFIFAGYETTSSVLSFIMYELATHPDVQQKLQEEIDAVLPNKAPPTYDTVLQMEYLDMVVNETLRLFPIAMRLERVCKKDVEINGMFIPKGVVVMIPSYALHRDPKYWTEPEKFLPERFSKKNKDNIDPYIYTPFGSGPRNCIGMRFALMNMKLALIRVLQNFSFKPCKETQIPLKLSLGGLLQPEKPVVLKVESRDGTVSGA

[20] = molecular target: Voltage-dependent L-type calcium channel subunit alpha-1C (Homo sapiens, UniProt Q13936); assay: Inhibition of human Cav1.2 channel
[21] = tested on: Plasmodium berghei; assay: Antimalarial activity against Plasmodium berghei ANKA expressing GFP infected in NMRI mouse assessed as effect on mouse survival at 10 mg/kg/day, po qd for 4 days measured at 24 hrs after last dose; assay type: functional, organism-based; in short: as §1
[22] = tested on: Plasmodium falciparum; assay: Antimalarial activity against chloroquine, pyrimethamine, quinine-resistant Plasmodium falciparum V1S; assay type: functional; details: VS/1
[23] = molecular target: Sodium channel protein type 5 subunit alpha (Homo sapiens, UniProt Q14524); assay: Inhibition of human Nav1.5 channel
Sodium channel protein type 5 subunit alpha, sequence (Q14524 whole entry): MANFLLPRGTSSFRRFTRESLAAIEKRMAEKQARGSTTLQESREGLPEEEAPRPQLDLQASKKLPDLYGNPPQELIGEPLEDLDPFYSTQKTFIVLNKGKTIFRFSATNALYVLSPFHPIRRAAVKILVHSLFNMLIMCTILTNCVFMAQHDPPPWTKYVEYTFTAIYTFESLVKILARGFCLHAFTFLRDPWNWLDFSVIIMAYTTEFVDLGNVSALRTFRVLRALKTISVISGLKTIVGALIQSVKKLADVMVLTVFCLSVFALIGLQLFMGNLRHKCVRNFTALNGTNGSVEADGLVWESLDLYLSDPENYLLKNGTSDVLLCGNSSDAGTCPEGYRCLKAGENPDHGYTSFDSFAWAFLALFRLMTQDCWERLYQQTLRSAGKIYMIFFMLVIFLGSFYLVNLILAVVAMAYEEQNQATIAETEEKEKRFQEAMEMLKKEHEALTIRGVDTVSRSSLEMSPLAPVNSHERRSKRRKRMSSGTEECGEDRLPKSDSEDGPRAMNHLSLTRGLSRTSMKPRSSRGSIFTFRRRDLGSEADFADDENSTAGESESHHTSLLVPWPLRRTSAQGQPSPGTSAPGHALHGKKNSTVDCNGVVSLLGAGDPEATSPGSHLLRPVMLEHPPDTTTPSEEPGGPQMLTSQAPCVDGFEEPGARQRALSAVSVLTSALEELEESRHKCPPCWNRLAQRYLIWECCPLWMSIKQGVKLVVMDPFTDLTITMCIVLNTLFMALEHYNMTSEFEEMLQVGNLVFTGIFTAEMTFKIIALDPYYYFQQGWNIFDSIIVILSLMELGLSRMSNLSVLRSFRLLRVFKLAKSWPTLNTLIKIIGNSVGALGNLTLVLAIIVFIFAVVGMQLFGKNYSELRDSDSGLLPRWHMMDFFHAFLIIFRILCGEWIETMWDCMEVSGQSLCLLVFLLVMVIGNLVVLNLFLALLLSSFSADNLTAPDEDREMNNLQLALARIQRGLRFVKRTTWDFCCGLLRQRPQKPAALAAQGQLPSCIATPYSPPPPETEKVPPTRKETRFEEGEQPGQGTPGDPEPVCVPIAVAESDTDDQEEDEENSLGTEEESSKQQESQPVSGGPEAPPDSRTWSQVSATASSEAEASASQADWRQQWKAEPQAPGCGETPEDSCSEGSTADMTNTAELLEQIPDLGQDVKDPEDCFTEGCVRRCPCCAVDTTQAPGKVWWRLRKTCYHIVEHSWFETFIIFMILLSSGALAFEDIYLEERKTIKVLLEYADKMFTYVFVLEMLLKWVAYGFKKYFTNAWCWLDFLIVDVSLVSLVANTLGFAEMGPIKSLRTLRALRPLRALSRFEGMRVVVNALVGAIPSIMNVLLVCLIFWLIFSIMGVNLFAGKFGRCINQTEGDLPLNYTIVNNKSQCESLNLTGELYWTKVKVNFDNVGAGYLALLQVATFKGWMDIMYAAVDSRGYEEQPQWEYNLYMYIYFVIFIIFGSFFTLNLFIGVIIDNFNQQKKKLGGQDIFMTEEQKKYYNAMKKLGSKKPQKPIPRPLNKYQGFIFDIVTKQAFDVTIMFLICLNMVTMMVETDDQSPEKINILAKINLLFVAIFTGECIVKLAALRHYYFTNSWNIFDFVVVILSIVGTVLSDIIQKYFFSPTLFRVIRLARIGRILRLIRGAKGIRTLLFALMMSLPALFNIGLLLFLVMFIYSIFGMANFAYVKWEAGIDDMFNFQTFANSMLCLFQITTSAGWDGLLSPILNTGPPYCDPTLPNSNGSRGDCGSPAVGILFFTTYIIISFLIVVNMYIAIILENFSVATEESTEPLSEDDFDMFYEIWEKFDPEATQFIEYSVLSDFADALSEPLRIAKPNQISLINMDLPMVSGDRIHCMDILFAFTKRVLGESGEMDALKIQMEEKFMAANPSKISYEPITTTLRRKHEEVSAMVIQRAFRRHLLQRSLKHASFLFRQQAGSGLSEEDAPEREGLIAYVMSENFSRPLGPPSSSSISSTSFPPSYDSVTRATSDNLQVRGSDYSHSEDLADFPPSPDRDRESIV

[24] = tested on: Plasmodium berghei; assay: Antimalarial activity against Plasmodium berghei ANKA expressing GFP infected in po dosed NMRI mouse assessed as reduction in parasitemia administered qd for 4 days measured at 24 hrs after last dose; assay type: functional; in short: as §1
[25] = tested on: Plasmodium falciparum; assay: Antimalarial activity against drug-sensitive Plasmodium falciparum NF54; assay type: functional, organism-based

Structure (SMILES): OC(CNC1CCCCC1)Cn1c2ccc(Br)cc2c2cc(Br)ccc21 (racemic)
- Activity [1]: Active
- MSD [2]: 30 days
- Activity [3]: 99.97%
- Activity [4]: 38%
- Activity [5]: Active
- Activity [6]: Non-toxic
- inhibition (INH) [7]: Active
- Activity [8]: Non-toxic
- Activity [9]: Non-toxic
- inhibition (INH) [10]: Not Active
- IC50 [11]: 9 nM
- Vd [12]: 13 L/kg
- inhibition [13]: inactive
- inhibition (INH) [14]: Not Active
- Activity [15]: Active
- inhibition (INH) [16]: Active
- inhibition at 10 µM [17]: 99%
- half-life [18]: 15 h
- inhibition (INH) [19]: Active
- inhibition (INH) [20]: Not Active
- Activity [21]: inactive
- Activity [22]: Active
- inhibition (INH) [23]: Not Active
- Activity [24]: Dose dependent effect
- ED50 [24]: 11.4 mg/kg/day
- Activity [25]: Active
